Assay results taken from paper PMC2956778 (Biochemical and biophysical research communications, 2010).
“Also recorded” adds a separate entry of the source. Read-outs that look alike come from different tables or passages of the source.

What was measured:
[1] = target: Ca2+-saturated CaM bound to RyR1 (skeletal SR vesicles) (Homo sapiens, UniProt P0DP23); test: [35S]CaM binding to skeletal SR vesicles; design: species or system rabbit; details: for Effect on [35S]CaM binding to SR vesicles: LPC effect probably an artefact (also decreased nonspecific binding)
[2] = Membrane permeability assay; design: species or system rabbit
[3] = system: microsomes from bovine brain cerebrum
[4] = system: complex between CaM and the peptide representing the CaM-binding domain of RyR1; details: cited from earlier work
[5] = system: microsomes from bovine brain cerebrum; test: Ca2+ release from brain microsomes; details: data not shown
[6] = target: RyR1 (skeletal SR vesicles) (Oryctolagus cuniculus, UniProt P11716); test: [3H]ryanodine binding to skeletal SR vesicles; design: species or system rabbit; details: for Effect on [3H]ryanodine binding: 50 μM free Ca2+
purified RyR1 = purified RyR1 (Oryctolagus cuniculus, UniProt P11716); test: Single channel recordings of purified RyR1 in planar lipid bilayers; type: biochemical, rabbit; details: for Ac1 / Ac2 / Ao1 / Ao2 / Po / τc1 / τc2 (lifetime of the second closed state) / τo1 / τo2 / No. of events: +1 μM SPC; for No. of events: 2 min recordings; for Single channel open probability (Po), representative recording: after 1 μM SPC cis
Procedure, shortened: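 Purified RyR1 from rabbit SR: CHAPS-solubilised, sucrose-gradient purified, reconstituted into phosphatidylcholine liposomes, fused cis into PE:PS:PC (5:3:2) n-decane bilayers. Symmetrical 0.25 M KCl, 20 mM K-HEPES pH 7.4, 22 μM free Ca²⁺ cis. Test compound added cis. For +CaM, 30 min room-temperature preincubation with 1 μM CaM, then 100 nM CaM cis. Recorded at ±35 mV, sampled 10 kHz, filtered 2 kHz, ≥2 min per condition. Dwell times fitted by maximum likelihood to exponential sums.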

RyR1 (skeletal SR vesicles), sequence (P11716 whole entry): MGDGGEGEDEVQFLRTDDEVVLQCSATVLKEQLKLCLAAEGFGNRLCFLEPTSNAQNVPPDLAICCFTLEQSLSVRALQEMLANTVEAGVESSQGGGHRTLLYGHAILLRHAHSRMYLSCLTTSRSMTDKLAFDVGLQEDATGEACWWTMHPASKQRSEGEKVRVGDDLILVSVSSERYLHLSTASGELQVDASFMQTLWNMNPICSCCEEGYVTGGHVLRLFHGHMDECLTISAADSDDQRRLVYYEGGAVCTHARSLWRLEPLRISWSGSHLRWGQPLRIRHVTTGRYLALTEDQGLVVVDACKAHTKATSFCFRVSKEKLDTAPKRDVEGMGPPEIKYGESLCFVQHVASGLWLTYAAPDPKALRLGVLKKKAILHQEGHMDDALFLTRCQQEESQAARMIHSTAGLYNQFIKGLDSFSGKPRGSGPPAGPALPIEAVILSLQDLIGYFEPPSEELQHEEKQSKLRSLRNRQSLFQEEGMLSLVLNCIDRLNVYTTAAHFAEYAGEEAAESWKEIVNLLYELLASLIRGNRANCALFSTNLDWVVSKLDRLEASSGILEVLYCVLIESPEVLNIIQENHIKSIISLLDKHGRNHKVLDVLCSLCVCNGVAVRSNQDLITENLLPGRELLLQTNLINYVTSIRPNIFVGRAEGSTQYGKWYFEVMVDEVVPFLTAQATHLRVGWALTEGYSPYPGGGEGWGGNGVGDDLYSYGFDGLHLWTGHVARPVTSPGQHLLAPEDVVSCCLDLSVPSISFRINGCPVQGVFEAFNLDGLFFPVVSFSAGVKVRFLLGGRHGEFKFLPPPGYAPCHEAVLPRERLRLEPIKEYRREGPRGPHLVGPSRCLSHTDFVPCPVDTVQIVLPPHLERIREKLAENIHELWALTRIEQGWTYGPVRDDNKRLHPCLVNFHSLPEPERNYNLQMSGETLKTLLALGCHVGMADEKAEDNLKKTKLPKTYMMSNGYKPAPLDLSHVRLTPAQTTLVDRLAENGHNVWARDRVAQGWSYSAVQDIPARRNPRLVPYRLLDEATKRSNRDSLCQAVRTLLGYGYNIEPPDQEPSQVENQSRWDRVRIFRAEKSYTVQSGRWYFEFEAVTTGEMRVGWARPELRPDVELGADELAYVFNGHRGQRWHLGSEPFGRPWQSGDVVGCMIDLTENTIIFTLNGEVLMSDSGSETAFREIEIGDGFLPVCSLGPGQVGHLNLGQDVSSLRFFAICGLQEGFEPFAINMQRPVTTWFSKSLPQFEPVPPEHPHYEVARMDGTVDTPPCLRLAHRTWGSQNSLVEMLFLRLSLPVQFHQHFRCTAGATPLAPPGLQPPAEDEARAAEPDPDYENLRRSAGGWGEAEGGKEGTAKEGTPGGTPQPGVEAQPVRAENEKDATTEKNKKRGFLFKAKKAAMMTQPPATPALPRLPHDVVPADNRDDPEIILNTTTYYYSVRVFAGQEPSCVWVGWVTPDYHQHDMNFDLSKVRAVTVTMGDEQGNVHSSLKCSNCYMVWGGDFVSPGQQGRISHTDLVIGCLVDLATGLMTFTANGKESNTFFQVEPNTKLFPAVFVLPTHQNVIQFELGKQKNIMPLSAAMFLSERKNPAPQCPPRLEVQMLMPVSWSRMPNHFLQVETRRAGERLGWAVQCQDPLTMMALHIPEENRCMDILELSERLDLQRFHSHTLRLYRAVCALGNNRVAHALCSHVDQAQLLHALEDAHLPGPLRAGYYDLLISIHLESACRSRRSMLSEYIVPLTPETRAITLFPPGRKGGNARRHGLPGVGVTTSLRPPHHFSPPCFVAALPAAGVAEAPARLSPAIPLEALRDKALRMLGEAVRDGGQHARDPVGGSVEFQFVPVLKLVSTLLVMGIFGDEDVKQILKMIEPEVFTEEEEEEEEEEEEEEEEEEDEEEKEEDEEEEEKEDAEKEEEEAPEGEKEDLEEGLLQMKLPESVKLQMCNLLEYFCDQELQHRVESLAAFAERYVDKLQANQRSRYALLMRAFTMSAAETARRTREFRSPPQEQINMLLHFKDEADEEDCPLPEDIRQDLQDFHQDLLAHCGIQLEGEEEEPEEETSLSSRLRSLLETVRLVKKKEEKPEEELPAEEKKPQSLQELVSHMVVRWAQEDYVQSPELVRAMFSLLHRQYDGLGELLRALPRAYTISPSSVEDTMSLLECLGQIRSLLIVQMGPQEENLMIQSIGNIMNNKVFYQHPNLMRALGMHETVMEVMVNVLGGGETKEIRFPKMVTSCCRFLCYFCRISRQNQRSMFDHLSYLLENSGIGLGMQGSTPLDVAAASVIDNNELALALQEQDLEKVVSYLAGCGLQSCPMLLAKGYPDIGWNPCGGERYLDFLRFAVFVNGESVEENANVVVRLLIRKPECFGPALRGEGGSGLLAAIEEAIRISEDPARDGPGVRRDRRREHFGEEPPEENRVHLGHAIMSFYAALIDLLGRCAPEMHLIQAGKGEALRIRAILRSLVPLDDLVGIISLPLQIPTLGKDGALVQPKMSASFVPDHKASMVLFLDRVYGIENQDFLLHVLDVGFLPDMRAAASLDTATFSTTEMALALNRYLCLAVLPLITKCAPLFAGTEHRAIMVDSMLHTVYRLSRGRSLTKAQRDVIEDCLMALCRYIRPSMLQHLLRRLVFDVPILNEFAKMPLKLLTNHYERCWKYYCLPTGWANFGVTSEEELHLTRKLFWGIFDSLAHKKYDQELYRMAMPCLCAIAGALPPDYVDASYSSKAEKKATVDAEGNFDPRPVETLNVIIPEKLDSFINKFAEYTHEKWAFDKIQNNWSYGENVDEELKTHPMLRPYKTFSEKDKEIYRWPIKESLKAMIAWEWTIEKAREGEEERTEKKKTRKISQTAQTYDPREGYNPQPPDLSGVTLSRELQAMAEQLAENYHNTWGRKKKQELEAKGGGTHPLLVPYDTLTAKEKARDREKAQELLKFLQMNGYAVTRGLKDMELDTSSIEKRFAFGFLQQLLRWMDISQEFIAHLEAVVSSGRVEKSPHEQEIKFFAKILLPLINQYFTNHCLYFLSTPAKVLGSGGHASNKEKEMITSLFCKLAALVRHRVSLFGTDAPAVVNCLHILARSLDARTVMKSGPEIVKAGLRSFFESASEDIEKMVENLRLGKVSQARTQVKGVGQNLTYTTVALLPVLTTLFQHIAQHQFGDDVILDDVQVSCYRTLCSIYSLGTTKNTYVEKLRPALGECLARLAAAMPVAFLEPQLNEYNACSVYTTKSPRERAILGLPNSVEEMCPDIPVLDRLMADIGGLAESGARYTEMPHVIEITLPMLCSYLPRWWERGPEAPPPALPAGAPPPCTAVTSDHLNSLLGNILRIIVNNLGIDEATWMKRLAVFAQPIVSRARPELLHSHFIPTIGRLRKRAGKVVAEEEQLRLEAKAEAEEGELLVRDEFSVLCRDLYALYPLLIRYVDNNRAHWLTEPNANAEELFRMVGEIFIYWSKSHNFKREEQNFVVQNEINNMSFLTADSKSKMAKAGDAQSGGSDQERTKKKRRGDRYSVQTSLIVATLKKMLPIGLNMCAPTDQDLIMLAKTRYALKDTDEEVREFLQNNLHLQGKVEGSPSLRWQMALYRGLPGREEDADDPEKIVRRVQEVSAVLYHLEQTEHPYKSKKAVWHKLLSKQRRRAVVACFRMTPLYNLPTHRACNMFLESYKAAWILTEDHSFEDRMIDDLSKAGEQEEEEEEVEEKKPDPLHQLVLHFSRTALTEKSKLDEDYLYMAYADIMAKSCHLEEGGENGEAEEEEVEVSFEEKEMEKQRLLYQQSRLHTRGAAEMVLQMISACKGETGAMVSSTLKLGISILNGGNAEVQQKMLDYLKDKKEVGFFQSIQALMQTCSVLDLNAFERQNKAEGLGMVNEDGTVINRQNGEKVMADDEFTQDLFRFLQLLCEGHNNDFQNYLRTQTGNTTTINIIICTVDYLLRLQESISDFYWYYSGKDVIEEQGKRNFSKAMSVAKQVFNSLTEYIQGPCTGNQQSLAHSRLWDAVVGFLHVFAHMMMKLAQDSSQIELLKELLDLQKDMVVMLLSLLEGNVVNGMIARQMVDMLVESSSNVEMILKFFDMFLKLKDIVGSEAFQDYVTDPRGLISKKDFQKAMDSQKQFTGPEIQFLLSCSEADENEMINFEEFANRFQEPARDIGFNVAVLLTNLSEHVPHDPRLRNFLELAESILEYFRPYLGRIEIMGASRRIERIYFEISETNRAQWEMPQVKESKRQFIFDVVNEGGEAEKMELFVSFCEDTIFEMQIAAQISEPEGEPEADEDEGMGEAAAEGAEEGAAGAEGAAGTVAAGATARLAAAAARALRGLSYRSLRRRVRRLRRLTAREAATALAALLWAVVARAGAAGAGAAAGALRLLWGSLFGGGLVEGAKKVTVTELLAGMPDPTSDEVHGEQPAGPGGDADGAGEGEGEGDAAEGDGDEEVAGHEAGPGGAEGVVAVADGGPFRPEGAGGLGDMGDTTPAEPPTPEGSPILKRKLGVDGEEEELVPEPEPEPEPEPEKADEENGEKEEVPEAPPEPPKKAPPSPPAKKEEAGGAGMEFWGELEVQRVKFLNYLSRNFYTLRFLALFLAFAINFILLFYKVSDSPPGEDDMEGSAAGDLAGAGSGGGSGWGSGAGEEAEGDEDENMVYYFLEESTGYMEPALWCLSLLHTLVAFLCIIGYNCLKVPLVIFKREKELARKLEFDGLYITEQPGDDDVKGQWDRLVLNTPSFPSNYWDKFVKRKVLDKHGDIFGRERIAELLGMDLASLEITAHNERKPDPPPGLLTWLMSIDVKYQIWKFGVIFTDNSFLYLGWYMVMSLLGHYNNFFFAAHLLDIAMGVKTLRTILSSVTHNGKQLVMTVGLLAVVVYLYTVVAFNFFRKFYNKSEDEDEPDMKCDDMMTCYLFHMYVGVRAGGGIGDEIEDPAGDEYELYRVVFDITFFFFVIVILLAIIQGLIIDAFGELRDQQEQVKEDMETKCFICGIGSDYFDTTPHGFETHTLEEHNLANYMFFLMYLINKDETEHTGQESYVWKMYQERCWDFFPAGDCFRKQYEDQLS
purified RyR1, sequence (P11716 whole entry, the tested form may be a part): as the sequence (P11716 whole entry) above

With CCCCCCCC/C=C\CCCCCCCC(=O)OC[C@@H](O)COP(=O)([O-])OCC[N+](C)(C)C [LPC, oleoyl-lysophosphatidylcholine] the “Effect on [35S]CaM binding to SR vesicles” value (“Effect on [35S]CaM binding” for short) [1] was “decreased; also recorded: significantly decrease”, the “Effect on glucose permeability of SR vesicles” value (“Effect on glucose permeability” for short) ([2]; 50 μM lysophospholipid) was “do not disrupt the permeability barrier” and the “Ca2+ release from brain microsomes” value [3] was “released a large amount of Ca^2+”. For the same compound, the “Effect in peptide binding experiments” value [4] was “without action”.
With C[C@H](CCC(=O)NCCC[N+](C)(C)CCCS(=O)(=O)[O-])[C@H]1CC[C@H]2[C@@H]3[C@H](O)C[C@@H]4C[C@H](O)CC[C@]4(C)[C@H]3C[C@H](O)[C@]12C [CHAPS] the “Effect on glucose permeability” value ([2]; 1% CHAPS detergent) was “released a large amount of stored glucose”.
In the case of Cn1c(=O)c2c(ncn2C)n(C)c1=O [caffeine], the “Ca2+ release from brain microsomes” value ([5]; 5 mM caffeine) is reported as “only had minor effects”.
In the case of CCCCCCCCCCCCC/C=C/[C@@H](O)[C@@H](N)COP(=O)(O)O [S1P, D-erythro-sphingosine-1-phosphate], the “Effect on [3H]ryanodine binding” value ([6]; absence of CaM) is reported as “minor inhibitory effect”, the “Effect on [3H]ryanodine binding” value ([6]; presence of CaM) is reported as “further decreased” and the “Effect on [35S]CaM binding” value [1] is reported as “ineffective”. The “Effect on glucose permeability” value ([2]; 50 μM lysophospholipid) was “do not disrupt the permeability barrier”.
With CCCCCCCC/C=C\CCCCCCCC(=O)OCC(O)COP(=O)(O)O (centres unmarked) [LPA, oleoyl-lysophosphatidic acid] the “Effect on [35S]CaM binding” value [1] was “ineffective”, the “Effect on glucose permeability” value ([2]; 50 μM lysophospholipid) was “do not disrupt the permeability barrier” and the “Ca2+ release from brain microsomes” value [3] was “released a large amount of Ca^2+”.
CCCCCCCCCCCCC/C=C/[C@@H](O)[C@@H](N)COP(=O)(O)OCC[N+](C)(C)C [SPC, D-erythro-sphingosylphosphorylcholine] gave an Ac1 (purified RyR1; 22 μM Ca2+) of 0.994 ± 0.003, an Ac2 (purified RyR1; 22 μM Ca2+) of 0.006 ± 0.003 and an Ao1 (purified RyR1; 22 μM Ca2+) of 0.81 ± 0.18. It also gave an Ao2 (purified RyR1; 22 μM Ca2+) of 0.19 ± 0.18, a Po (purified RyR1; 22 μM Ca2+) of 0.24 ± 0.10 and a τc1 (purified RyR1; 22 μM Ca2+) of 1.07 ± 0.68 ms. The “τc2 (lifetime of the second closed state)” value (purified RyR1; 22 μM Ca2+) was 452 ± 140 ms, the τo1 (purified RyR1; 22 μM Ca2+) was 0.24 ± 0.19 ms and the τo2 (purified RyR1; 22 μM Ca2+) was 5.09 ± 3.32 ms. It also gave an Ac1 (purified RyR1; 22 μM Ca2+ and 100 nM CaM) of 0.96 ±0.03, an Ac2 (purified RyR1; 22 μM Ca2+ and 100 nM CaM) of 0.04 ± 0.03 and an Ao1 (purified RyR1; 22 μM Ca2+ and 100 nM CaM) of 0.94 ± 0.05. For the same compound, the Ao2 (purified RyR1; 22 μM Ca2+ and 100 nM CaM) was 0.06 ± 0.05, the Po (purified RyR1; 22 μM Ca2+ and 100 nM CaM) was 0.18 ± 0.09 and the τc1 (purified RyR1; 22 μM Ca2+ and 100 nM CaM) was 2.81 ± 1.66 ms. The “τc2 (lifetime of the second closed state)” value (purified RyR1; 22 μM Ca2+ and 100 nM CaM) was 619 ± 242 ms, the τo1 (purified RyR1; 22 μM Ca2+ and 100 nM CaM) was 0.16 ± 0.12 ms and the τo2 (purified RyR1; 22 μM Ca2+ and 100 nM CaM) was 3.12 ± 2.10 ms. For the same compound, the No. of events (purified RyR1; 22 μM Ca2+ and 100 nM CaM) was 10,392 ±2633, the No. of events (purified RyR1; 22 μM Ca2+) was 9767 ± 1884 and the “Single channel open probability (Po), representative recording” value (purified RyR1; 100 nM CaM, control Po 0.15) was 0.05. For the same compound, the “Single channel open probability (Po), representative recording” value (purified RyR1; absence of CaM, control Po 0.51) was 0.16, the “Hill-slope of [3H]ryanodine binding dose-response” value ([6]; absence of CaM, oxidizing conditions (5 mM GSSG)) was −2.9 ± 0.2 and the “Hill-slope of [3H]ryanodine binding dose-response” value ([6]; absence of CaM, reducing conditions (5 mM GSH)) was −1.7 ± 0.04. For the same compound, the “Effect on [3H]ryanodine binding” value ([6]; presence of CaM) was “did not significantly alter”, the “Hill-slope of [35S]CaM displacement” value [1] was 2.3 ± 0.7 and the “Effect on [35S]CaM binding” value [1] was “significantly decrease”. The “Effect on glucose permeability” value ([2]; 50 μM lysophospholipid) was “do not disrupt the permeability barrier”, the “Ca2+ release from brain microsomes” value [3] was “released a large amount of Ca^2+” and the IC50 ([4]; read-out: IC50 in peptide binding assays) was 19.4 ± 1.4 µM.
With CC(C)[C@@]1(O)[C@@H](OC(=O)c2ccc[nH]2)[C@@]2(O)[C@@]3(C)C[C@]4(O)O[C@@]5([C@H](O)[C@@H](C)CC[C@]35O)[C@@]2(O)[C@@]14C [ryanodine] the “Ca2+ release from brain microsomes” value ([5]; 1 μM ryanodine) was “only had minor effects”.
